In ChEMBL document CHEMBL4138211, “Regio- and stereoselective synthesis of dispirooxindole-pyrrolocarbazole hybrids via 1,3-dipolar cycloaddition reactions: Cytotoxic activity and SAR studies” (Eur J Med Chem, 2018):
Calls of active or inactive are those of the source. The calls are words filed in the database; no cut-off is given here.

Legend:
MCF7 [1] = test: Induction of apoptosis in human MCF7 cells by acridine orange/ethidium bromide staining-based fluorescence microscopic analysis; assay type: functional, cell-based
Summary of the method: (§1)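 Treated cells collected and washed in PBS (pH 7.2). Stained with a 1:1 AO/EtBr mixture (each dye […] in water) and held 2 min. Washed twice in PBS and viewed by fluorescence microscopy at 400× with 480 nm excitation. Green intact-membrane cells distinguished from orange/red membrane-damaged cells.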

A549 [2] = test: Induction of apoptosis in human A549 cells assessed as formation of floating cells after 24 hrs by brightfield inverted light microscopic analysis; assay type: functional, cell-based
MCF7 [3] = test: Induction of apoptosis in human MCF7 cells assessed as chromatin condensation after 24 hrs by DAPI staining-based fluorescence microscopic analysis; assay type: functional, cell-based
Summary of the method: (§2)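 Cells plated on glass coverslips and treated for 24 h, then fixed. Permeabilised with 0.2% Triton X-100 for 10 min at room temperature. DAPI applied for 3 min under a coverslip. Nuclei inspected by fluorescence microscopy for condensed chromatin and fragmentation, against untreated cells.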

A549 [4] = test: Induction of apoptosis in human A549 cells by acridine orange/ethidium bromide staining-based fluorescence microscopic analysis; assay type: functional, cell-based; summary of the method: as §1
MCF7 [5] = test: Induction of apoptosis in human MCF7 cells assessed as formation of floating cells after 24 hrs by brightfield inverted light microscopic analysis; assay type: functional, cell-based
MCF7 [6] = test: Induction of apoptosis in human MCF7 cells assessed as membrane blebbing after 24 hrs by brightfield inverted light microscopic analysis; assay type: functional, cell-based
A549 [7] = test: Antiproliferative activity against human A549 cells after 48 hrs by MTT assay; assay type: functional, cell-based; conditions: for IC50: A549, 48 h
Summary of the method: (§3)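 Cells grown 1×10⁴/well for 48 h to about 75% confluence. Medium then replaced with fresh medium containing serially diluted compounds, followed by a further 48 h. MTT added for 4 h at 37 °C and formazan dissolved in DMSO for 10 min. OD read at 620 nm. IC50 taken from the viability–concentration survival curve. Three independent experiments, each in triplicate.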

MCF7 [8] = test: Induction of apoptosis in human MCF7 cells assessed as cell shrinkage after 24 hrs by brightfield inverted light microscopic analysis; assay type: functional, cell-based
A549 [9] = test: Induction of apoptosis in human A549 cells assessed as nuclear fragmentation after 24 hrs by DAPI staining-based fluorescence microscopic analysis; assay type: functional, cell-based; summary of the method: as §2
MCF7 [10] = test: Induction of apoptosis in human MCF7 cells assessed as damaged cell membranes by acridine orange/ethidium bromide staining-based fluorescence microscopic analysis; assay type: functional; summary of the method: as §1
MCF7 [11] = test: Induction of apoptosis in human MCF7 cells assessed as nuclear fragmentation after 24 hrs by DAPI staining-based fluorescence microscopic analysis; assay type: functional, cell-based; summary of the method: as §2
A549 [12] = test: Induction of apoptosis in human A549 cells assessed as membrane blebbing after 24 hrs by brightfield inverted light microscopic analysis; assay type: functional, cell-based
MCF7 [13] = test: Induction of apoptosis in human MCF7 cells assessed as nuclear condensation by acridine orange/ethidium bromide staining-based fluorescence microscopic analysis; assay type: functional, cell-based; summary of the method: as §1
A549 [14] = test: Induction of apoptosis in human A549 cells assessed as cell shrinkage after 24 hrs by brightfield inverted light microscopic analysis; assay type: functional, cell-based
MCF7 [15] = test: Antiproliferative activity against human MCF7 cells after 48 hrs by MTT assay; assay type: functional, cell-based; conditions: for IC50: MCF7, 48 h; summary of the method: as §3

## O=C1Nc2ccccc2[C@]12N[C@H](c1ccccc1)[C@H](c1ccccc1)[C@@]21CCc2c([nH]c3ccc(Cl)cc23)C1=O
MCF7 [1]
  Activity: inactive
A549 [2]
  Activity: inactive
MCF7 [3]
  Activity: Active
A549 [4]
  Activity: inactive
MCF7 [5]
  Activity: inactive
MCF7 [6]
  Activity: inactive
A549 [7]
  Activity: Dose-dependent effect
  IC50: 15 µM
MCF7 [8]
  Activity: inactive
A549 [9]
  Activity: inactive
MCF7 [10]
  Activity: inactive
MCF7 [11]
  Activity: Active
A549 [12]
  Activity: inactive
MCF7 [13]
  Activity: inactive
A549 [14]
  Activity: inactive
MCF7 [15]
  Activity: Dose-dependent effect
  IC50: 18 µM

## COc1ccc([C@H]2[C@@H](c3ccccc3)N[C@@]3(C(=O)Nc4ccccc43)[C@]23CCc2c([nH]c4ccc(C)cc24)C3=O)cc1
MCF7 [1]
  Activity: inactive
A549 [2]
  Activity: inactive
MCF7 [3]
  Activity: Active
A549 [4]
  Activity: inactive
MCF7 [5]
  Activity: inactive
MCF7 [6]
  Activity: inactive
A549 [7]
  Activity: Dose-dependent effect
  IC50: 20 µM
MCF7 [8]
  Activity: inactive
A549 [9]
  Activity: inactive
MCF7 [10]
  Activity: inactive
MCF7 [11]
  Activity: Active
A549 [12]
  Activity: inactive
MCF7 [13]
  Activity: inactive
A549 [14]
  Activity: inactive
MCF7 [15]
  Activity: Dose-dependent effect
  IC50: 18 µM

## O=C1Nc2ccccc2[C@]12N[C@H](c1ccccc1)[C@H](c1cccs1)[C@@]21CCc2c([nH]c3ccccc23)C1=O
MCF7 [1]
  Activity: inactive
A549 [2]
  Activity: inactive
A549 [4]
  Activity: Active
MCF7 [5]
  Activity: inactive
MCF7 [6]
  Activity: inactive
A549 [7]
  Activity: Dose-dependent effect
  IC50: 16 µM
MCF7 [8]
  Activity: inactive
A549 [9]
  Activity: inactive
MCF7 [10]
  Activity: inactive
MCF7 [11]
  Activity: Active
A549 [12]
  Activity: inactive
MCF7 [13]
  Activity: inactive
A549 [14]
  Activity: inactive
MCF7 [15]
  Activity: Dose-dependent effect
  IC50: 15 µM

## Cc1ccc2[nH]c3c(c2c1)CC[C@]1(C3=O)[C@@H](c2ccccc2)[C@@H](c2ccccc2)N[C@@]12C(=O)Nc1ccccc12
MCF7 [1]
  Activity: inactive
A549 [2]
  Activity: inactive
MCF7 [3]
  Activity: Active
A549 [4]
  Activity: inactive
MCF7 [5]
  Activity: inactive
MCF7 [6]
  Activity: inactive
A549 [7]
  Activity: Dose-dependent effect
  IC50: 18 µM
MCF7 [8]
  Activity: inactive
A549 [9]
  Activity: inactive
MCF7 [10]
  Activity: inactive
MCF7 [11]
  Activity: Active
A549 [12]
  Activity: inactive
MCF7 [13]
  Activity: inactive
A549 [14]
  Activity: inactive
MCF7 [15]
  Activity: Dose-dependent effect
  IC50: 19 µM

## COc1ccc([C@H]2[C@@H](c3ccccc3)N[C@@]3(C(=O)Nc4ccccc43)[C@]23CCc2c([nH]c4ccccc24)C3=O)cc1
A549 [7]
  Activity: Dose-dependent effect
  IC50: 21 µM
MCF7 [15]
  Activity: Dose-dependent effect
  IC50: 17 µM

## Cc1ccc2[nH]c3c(c2c1)CC[C@]1(C3=O)[C@@H](c2cccs2)[C@@H](c2ccccc2)N[C@@]12C(=O)Nc1ccccc12
MCF7 [1]
  Activity: Active
A549 [2]
  Activity: Dose-dependent effect
A549 [4]
  Activity: Active
MCF7 [5]
  Activity: Dose-dependent effect
MCF7 [6]
  Activity: Dose-dependent effect
A549 [7]
  Activity: Dose-dependent effect
  IC50: 15 µM
MCF7 [8]
  Activity: Dose-dependent effect
A549 [9]
  Activity: Active
MCF7 [10]
  Activity: Active
MCF7 [11]
  Activity: Active
A549 [12]
  Activity: Dose-dependent effect
MCF7 [13]
  Activity: Active
A549 [14]
  Activity: Dose-dependent effect
MCF7 [15]
  Activity: Dose-dependent effect
  IC50: 14 µM

## COc1ccc([C@H]2[C@@H](c3ccccc3)N[C@@]3(C(=O)Nc4ccccc43)[C@]23CCc2c([nH]c4ccc(Cl)cc24)C3=O)cc1
MCF7 [1]
  Activity: inactive
A549 [2]
  Activity: inactive
MCF7 [3]
  Activity: Active
A549 [4]
  Activity: inactive
MCF7 [5]
  Activity: inactive
MCF7 [6]
  Activity: inactive
A549 [7]
  Activity: Dose-dependent effect
  IC50: 18 µM
MCF7 [8]
  Activity: inactive
A549 [9]
  Activity: inactive
MCF7 [10]
  Activity: inactive
MCF7 [11]
  Activity: Active
A549 [12]
  Activity: inactive
MCF7 [13]
  Activity: inactive
A549 [14]
  Activity: inactive
MCF7 [15]
  Activity: Dose-dependent effect
  IC50: 19 µM

## O=C1Nc2ccccc2[C@]12N[C@H](c1ccccc1)[C@H](c1ccccc1)[C@@]21CCc2c([nH]c3ccccc23)C1=O
MCF7 [1]
  Activity: inactive
A549 [2]
  Activity: inactive
A549 [4]
  Activity: inactive
MCF7 [5]
  Activity: inactive
MCF7 [6]
  Activity: inactive
A549 [7]
  Activity: Dose-dependent effect
  IC50: 17 µM
MCF7 [8]
  Activity: inactive
A549 [9]
  Activity: inactive
MCF7 [10]
  Activity: inactive
MCF7 [11]
  Activity: Active
A549 [12]
  Activity: inactive
MCF7 [13]
  Activity: inactive
A549 [14]
  Activity: inactive
MCF7 [15]
  Activity: Dose-dependent effect
  IC50: 15 µM
